What all share (assay type): cell-based
One assay has as its target T1, CLC-0 E166N mutant (Torpedo marmorata, UniProt P21564, C212S/E166N).
T1 sequence (P21564 1-805 E166N/C212S): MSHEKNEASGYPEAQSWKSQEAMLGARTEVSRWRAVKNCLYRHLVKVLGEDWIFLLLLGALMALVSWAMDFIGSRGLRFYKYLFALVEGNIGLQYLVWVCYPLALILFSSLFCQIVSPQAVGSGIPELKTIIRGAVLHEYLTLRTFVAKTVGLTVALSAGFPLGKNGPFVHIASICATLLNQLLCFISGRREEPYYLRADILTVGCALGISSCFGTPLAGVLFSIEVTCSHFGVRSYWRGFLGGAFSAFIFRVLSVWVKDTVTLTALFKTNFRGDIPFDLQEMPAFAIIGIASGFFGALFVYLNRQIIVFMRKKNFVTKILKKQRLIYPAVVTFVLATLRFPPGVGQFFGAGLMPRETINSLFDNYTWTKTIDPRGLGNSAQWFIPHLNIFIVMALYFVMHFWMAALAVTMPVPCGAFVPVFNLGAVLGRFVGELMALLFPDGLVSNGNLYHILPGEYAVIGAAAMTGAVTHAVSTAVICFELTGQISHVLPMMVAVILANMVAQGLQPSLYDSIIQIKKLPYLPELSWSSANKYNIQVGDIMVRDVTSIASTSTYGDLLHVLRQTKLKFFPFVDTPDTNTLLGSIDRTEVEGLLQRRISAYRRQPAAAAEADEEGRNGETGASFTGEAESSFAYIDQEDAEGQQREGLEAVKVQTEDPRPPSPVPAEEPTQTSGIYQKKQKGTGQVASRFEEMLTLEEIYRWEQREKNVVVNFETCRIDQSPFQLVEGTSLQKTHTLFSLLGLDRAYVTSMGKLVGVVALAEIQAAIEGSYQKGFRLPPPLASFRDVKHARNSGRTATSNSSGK
The conditions noted are these: read-out: Apparent affinity (K1/2). An outline of the steps: (§1)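 CLC-0 mutants in the C212S background were transfected into HEK293 cells with lipofectamine and recorded 1–3 d later as excised inside-out patches. Both sides held 130 mM NaCl, 5 mM MgCl2, 10 mM HEPES and 1 mM EGTA, pH 7.4. CPA was perfused continuously onto the cytoplasmic face. Steady-state current over the last 10 ms was normalized to bracketing blocker-free controls and fitted to a Langmuir function for K1/2. Values are mean ± SEM of ~4–6 patches.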

The target in assay [1] is T2, CLC-0 E166C mutant (E127/K519) (Torpedo marmorata, UniProt P21564, C212S/E166C).
T2 sequence (P21564 1-805 E166C/C212S): T1 sequence (P21564 1-805 E166N/C212S) with N166C
The conditions noted are these: for IC50: read-out: Apparent affinity (K1/2). An outline of the steps: as §1

The target of assay [2] is T3, CLC-0 E166C/E127Q mutant (E127Q/K519) (Torpedo marmorata, UniProt P21564, C212S/E127Q/E166C).
T3 sequence (P21564 1-805 E127Q/E166C/C212S): T1 sequence (P21564 1-805 E166N/C212S) with E127Q, N166C
The conditions noted are these: for IC50: read-out: Apparent affinity (K1/2). An outline of the steps:
as §1

Substitutions are numbered along the chain they refer to. Read-outs that look alike come from different tables or passages of the source. A value given as a limit tells only on which side of the number the result lay.

As to `O=C(O)COc1ccc(Cl)cc1` [CPA, p-chlorophenoxy acetate], the IC50 at CLC-0 E166N mutant (−40 mV) was determined as 9750 ± 570 µM; on CLC-0 E166N mutant (−60 mV), 5780 ± 220 µM; at CLC-0 E166N mutant (−80 mV), 3270 ± 90 µM; at CLC-0 E166N mutant (−100 mV), 1850 ± 40 µM; on CLC-0 E166N mutant (−120 mV), 1060 ± 20 µM; on CLC-0 E166N mutant (−140 mV), 620 ± 20 µM. Also, the IC50 at CLC-0 E166N mutant (−160 mV) worked out at 380 ± 10 µM; in assay [1] (−40 mV), 581 ± 94 µM; in assay [1] (−60 mV), 349 ± 15 µM; in assay [1] (−80 mV), 186 ± 7 µM; in assay [1] (−100 mV) it was 104 ± 3 µM; in assay [1] (−120 mV), 61 ± 2 µM. In addition, the IC50 was determined as 38 ± 1 µM in assay [1] (−140 mV); 26 ± 1 µM in assay [1] (−160 mV); 491 ± 58 µM in assay [2] (−40 mV); 228 ± 23 µM in assay [2] (−60 mV); 113 ± 10 µM in assay [2] (−80 mV); 57 ± 4 µM in assay [2] (−100 mV). The IC50 in assay [2] (−120 mV) was 33 ± 3 µM; in assay [2] (−140 mV) it was 21 ± 2 µM; in assay [2] (−160 mV) it was 15 ± 2 µM. Besides, in assay [1] (0.3 mM CPA, −160 mV), the block of current is listed as > 90%. For the same molecule, the results for the apparent koff in assay [1] (−160 mV) and in assay [2] (−160 mV) were 17.2 s⁻¹ and 17.9 s⁻¹, respectively. The apparent kon worked out at 630000 M⁻¹ s⁻¹ in assay [1] (−160 mV) and 760000 M⁻¹ s⁻¹ in assay [2] (−160 mV).
Consider `CCCCCCCC(=O)O` [octanoate], for which the IC50 at CLC-0 E166N mutant (−40 mV) was determined as 4930 ± 180 µM; at CLC-0 E166N mutant (−60 mV) it was 2550 ± 47 µM; on CLC-0 E166N mutant (−80 mV) it was 1340 ± 29 µM; on CLC-0 E166N mutant (−100 mV), 694 ± 18 µM; at CLC-0 E166N mutant (−120 mV) it was 380 ± 9 µM; on CLC-0 E166N mutant (−140 mV), 212 ± 4 µM. In addition, the IC50 is 125 ± 2 µM at CLC-0 E166N mutant (−160 mV); 88.5 ± 17.1 µM in assay [1] (−40 mV); 43.1 ± 6.4 µM in assay [1] (−60 mV); 20.7 ± 3.4 µM in assay [1] (−80 mV); 10.2 ± 1.8 µM in assay [1] (−100 mV); 5.6 ± 1.1 µM in assay [1] (−120 mV). Also, the IC50 was found to be 3.5 ± 0.8 µM in assay [1] (−140 mV) and 2 ± 0.5 µM in assay [1] (−160 mV).

The values above are taken from PMC2606940 (The Journal of General Physiology, 2009).
